{"source": "ChEMBL document CHEMBL1138409", "about": "“Diaryl substituted pyrazoles as potent CCR2 receptor antagonists” (Bioorg Med Chem Lett, 2007)", "key": {"[1]": {"molecular_target": "T1, C-C chemokine receptor type 2 (Homo sapiens, UniProt P41597)", "assay": "Displacement of 125I-hMCP1 from CCR2 expressed in human peripheral blood monocytes at 10 uM after 60 mins", "type": "cell-based"}, "[2]": {"molecular_target": "T1, C-C chemokine receptor type 2", "assay": "Displacement of 125I-hMCP1 from CCR2 expressed in human peripheral blood monocytes after 60 mins", "type": "cell-based", "how_it_was_run": "(§1)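 Primary human blood monocytes, which express CCR2 endogenously, were incubated with 125I-hMCP-1 (2200 Ci/mmol) and the unlabeled compound. Incubation was 60 min at room temperature in 50 mM Hepes, 5 mM MgCl2 and 1 mM CaCl2, pH 7.4. Bound label was collected by filtration through PEI-presoaked GF/B filters and washed with 25 mM Hepes pH 7.5 containing 500 mM NaCl. Filters were then dried and counted by scintillation. Values are the mean of at least two experiments.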"}, "[3]": {"molecular_target": "C-C chemokine receptor type 5 (Homo sapiens, UniProt P51681)", "sequence (P51681 whole entry)": "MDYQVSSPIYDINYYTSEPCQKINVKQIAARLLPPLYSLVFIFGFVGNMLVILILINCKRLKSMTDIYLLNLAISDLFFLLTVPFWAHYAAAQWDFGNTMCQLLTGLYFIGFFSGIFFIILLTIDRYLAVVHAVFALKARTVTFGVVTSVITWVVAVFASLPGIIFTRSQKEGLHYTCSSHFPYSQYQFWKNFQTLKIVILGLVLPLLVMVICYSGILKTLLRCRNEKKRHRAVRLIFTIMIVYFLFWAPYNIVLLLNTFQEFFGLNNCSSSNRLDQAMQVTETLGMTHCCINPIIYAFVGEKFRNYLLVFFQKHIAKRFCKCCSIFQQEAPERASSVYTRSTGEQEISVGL", "assay": "Inhibition of CCR5"}, "[4]": {"assay": "Half life in Sprague-Dawley rat", "type": "ADME, organism-based", "details": "in vivo"}, "[5]": {"assay": "Oral bioavailability in Sprague-Dawley rat at 2 mg/kg", "type": "ADME, organism-based", "details": "in vivo"}, "[6]": {"assay": "Volume of distribution in Sprague-Dawley rat", "type": "ADME, organism-based", "details": "in vivo"}, "[7]": {"assay": "Clearance in Sprague-Dawley rat at 1 mg/kg, iv and 2 mg/kg, po", "type": "ADME, organism-based", "details": "in vivo"}, "[8]": {"molecular_target": "T1, C-C chemokine receptor type 2", "assay": "Antagonist activity against human CCR2 receptor assessed as inhibition of MCP1-induced migration of human peripheral blood monocytes at 300 nM", "type": "functional", "design": "scale not given: the % may be the effect or the level left"}, "[9]": {"molecular_target": "T1, C-C chemokine receptor type 2", "assay": "Displacement of 125I-hMCP1 from CCR2 expressed in human peripheral blood monocytes at 1 uM after 60 mins", "type": "cell-based"}, "[10]": {"molecular_target": "T1, C-C chemokine receptor type 2", "assay": "Displacement of 125I-hMCP1 from CCR2 expressed in human peripheral blood monocytes less than 10 uM after 60 mins", "type": "cell-based", "how_it_was_run": "as §1"}}, "note": "The source made the active and inactive calls. No cut-off for these calls is given here.", "data": [{"compound": "CCN(CC)CCCC(C)NC(=O)CCCc1cc(-c2ccccc2Cl)nn1-c1ccc2ccccc2c1", "note": "(centres undefined)", "values": [{"measurement": "Activity", "setting": "[1]", "result": 69, "unit": "%"}]}, {"compound": "COC(=O)[C@H](CCCNC(=N)N)NC(=O)CCCOc1cc(-c2cc(Cl)cc(Cl)c2)nn1-c1ccc2ccccc2c1", "values": [{"measurement": "IC50", "setting": "[2]", "result": 7600, "unit": "nM"}]}, {"compound": "CCCC(CCCN(CC)CC)NC(=O)CCOc1cc(-c2cc(Cl)cc(Cl)c2)nn1-c1ccc2ccccc2c1", "note": "(centres undefined)", "values": [{"measurement": "IC50", "setting": "[2]", "result": 44, "unit": "nM"}]}, {"compound": "CCN(CC)CCCC(C)NC(=O)CCCc1cc(-c2cc(Cl)cc(Cl)c2)nn1-c1ccccc1", "note": "(centres undefined)", "values": [{"measurement": "Activity", "setting": "[1]", "result": 69, "unit": "%"}]}, {"compound": "CCN(CC)CCCC(C)NC(=O)CCCc1cc(-c2cc(Cl)cc(Cl)c2)nn1-c1ccc2ccccc2c1", "note": "(centres undefined)", "values": [{"measurement": "IC50", "setting": "[2]", "result": 108, "unit": "nM"}, {"measurement": "IC50", "setting": "[3]", "result": 220, "unit": "nM"}, {"measurement": "half-life", "setting": "[4]", "result": 6.52, "unit": "h"}, {"measurement": "bioavailability", "setting": "[5]", "result": 5, "unit": "%"}, {"measurement": "Vd", "setting": "[6]", "result": 13, "unit": "L/kg"}, {"measurement": "clearance", "setting": "[7]", "result": 28.1, "unit": "mL/min/kg"}]}, {"compound": "COC(=O)[C@H](CCCNC(=N)N)NC(=O)CCNc1cc(-c2cc(Cl)cc(Cl)c2)nn1-c1ccc2ccccc2c1", "values": [{"measurement": "IC50", "setting": "[2]", "result": 43, "unit": "nM"}]}, {"compound": "CCN(CC)CCCC(C)NC(=O)CCCc1cc(-c2cccc(F)c2)nn1-c1ccc2ccccc2c1", "note": "(centres undefined)", "values": [{"measurement": "IC50", "setting": "[2]", "result": 522, "unit": "nM"}]}, {"compound": "CCN(CC)CCCC(C)NC(=O)CCOc1cc(-c2cc(Cl)cc(Cl)c2)nn1-c1ccc2ccccc2c1", "note": "(centres undefined)", "values": [{"measurement": "IC50", "setting": "[2]", "result": 66, "unit": "nM"}]}, {"compound": "CCN(CC)CCCC(NC(=O)CCOc1cc(-c2cc(Cl)cc(Cl)c2)nn1-c1ccc2ccccc2c1)C(C)C", "note": "(centres undefined)", "values": [{"measurement": "IC50", "setting": "[2]", "result": 6, "unit": "nM"}, {"measurement": "IC50", "setting": "[3]", "result": 1610, "unit": "nM"}]}, {"compound": "O=C(CCCc1cc(-c2cc(Cl)cc(Cl)c2)nn1-c1ccc2ccccc2c1)NCCCc1ccncc1", "values": [{"measurement": "IC50", "setting": "[2]", "result": 1120, "unit": "nM"}]}, {"compound": "CCN(CC)CCCC(C)NC(=O)CCCc1cc(-c2cccc(Cl)c2)nn1-c1ccc2ccccc2c1", "note": "(centres undefined)", "values": [{"measurement": "IC50", "setting": "[2]", "result": 168, "unit": "nM"}, {"measurement": "Activity", "setting": "[8]", "result": 57, "unit": "%"}]}, {"compound": "CCN(CC)CCCC(C)NC(=O)CCCc1cc(-c2cc(C(F)(F)F)cc(C(F)(F)F)c2)nn1-c1ccc2ccccc2c1", "note": "(centres undefined)", "values": [{"measurement": "IC50", "setting": "[2]", "result": 634, "unit": "nM"}]}, {"compound": "CCCCC(CCCN(CC)CC)NC(=O)CCOc1cc(-c2cc(Cl)cc(Cl)c2)nn1-c1ccc2ccccc2c1", "note": "(centres undefined)", "values": [{"measurement": "Activity", "setting": "[9]", "result": 52, "unit": "%"}]}, {"compound": "COC(=O)[C@H](CCCN=C(N)N)NC(=O)CCc1cc(-c2cc(Cl)cc(Cl)c2)nn1-c1ccc2ccccc2c1", "values": [{"measurement": "IC50", "setting": "[2]", "result": 4740, "unit": "nM"}]}, {"compound": "CCN(CC)CCCC(C)NC(=O)CCCc1cc(-c2cccc(C(F)(F)F)c2)nn1-c1ccc2ccccc2c1", "note": "(centres undefined)", "values": [{"measurement": "IC50", "setting": "[2]", "result": 207, "unit": "nM"}]}, {"compound": "COC(=O)[C@H](CCCNC(=N)N)NC(=O)CC(=O)Nc1cc(-c2cc(Cl)cc(Cl)c2)nn1-c1ccc2ccccc2c1", "values": [{"measurement": "IC50", "setting": "[10]", "result": "Not Active"}]}, {"compound": "COC(=O)[C@H](CCCNC(=N)N)NC(=O)c1cccc(-c2cc(-c3cc(Cl)cc(Cl)c3)nn2-c2ccc3ccccc3c2)c1", "values": [{"measurement": "IC50", "setting": "[10]", "result": "Not Active"}]}, {"compound": "CCC(C)CC(CCCN(CC)CC)NC(=O)CCOc1cc(-c2cc(Cl)cc(Cl)c2)nn1-c1ccc2ccccc2c1", "note": "(centres undefined)", "values": [{"measurement": "IC50", "setting": "[2]", "result": 107, "unit": "nM"}]}, {"compound": "CCC(CCCN(CC)CC)NC(=O)CCOc1cc(-c2cc(Cl)cc(Cl)c2)nn1-c1ccc2ccccc2c1", "note": "(centres undefined)", "values": [{"measurement": "IC50", "setting": "[2]", "result": 9, "unit": "nM"}]}, {"compound": "CCN(CC)CCCC(C)NC(=O)CCCc1cc(-c2cc(Cl)cc(Cl)c2)nn1-c1cc(C(F)(F)F)cc(C(F)(F)F)c1", "note": "(centres undefined)", "values": [{"measurement": "IC50", "setting": "[2]", "result": 6470, "unit": "nM"}]}, {"compound": "CCN(CC)CCCC(C)NC(=O)CCNc1cc(-c2cc(Cl)cc(Cl)c2)nn1-c1ccc2ccccc2c1", "note": "(centres undefined)", "values": [{"measurement": "IC50", "setting": "[2]", "result": 30, "unit": "nM"}]}, {"compound": "CN(C)CCCCNC(=O)CCCc1cc(-c2cc(Cl)cc(Cl)c2)nn1-c1ccc2ccccc2c1", "values": [{"measurement": "IC50", "setting": "[2]", "result": 1800, "unit": "nM"}]}, {"compound": "COC(=O)[C@H](CCCNC(=N)N)NC(=O)CCOc1cc(-c2cc(Cl)cc(Cl)c2)nn1-c1ccc2ccccc2c1", "values": [{"measurement": "IC50", "setting": "[2]", "result": 62, "unit": "nM"}]}, {"compound": "CCN(CC)CCCCNC(=O)CCCc1cc(-c2cc(Cl)cc(Cl)c2)nn1-c1ccc2ccccc2c1", "values": [{"measurement": "IC50", "setting": "[2]", "result": 1230, "unit": "nM"}]}, {"compound": "COC(=O)[C@H](Cc1c[nH]cn1)NC(=O)CCCc1cc(-c2cc(Cl)cc(Cl)c2)nn1-c1ccc2ccccc2c1", "values": [{"measurement": "IC50", "setting": "[2]", "result": 2840, "unit": "nM"}]}, {"compound": "COC(=O)[C@H](CCCNC(=N)N)NC(=O)CCCc1cc(-c2cc(Cl)cc(Cl)c2)nn1-c1ccc2ccccc2c1", "values": [{"measurement": "IC50", "setting": "[2]", "result": 221, "unit": "nM"}, {"measurement": "IC50", "setting": "[3]", "result": 63, "unit": "nM"}, {"measurement": "half-life", "setting": "[4]", "result": 2.49, "unit": "h"}, {"measurement": "bioavailability", "setting": "[5]", "result": 0, "unit": "%"}, {"measurement": "Vd", "setting": "[6]", "result": 0.98, "unit": "L/kg"}, {"measurement": "clearance", "setting": "[7]", "result": 8.3, "unit": "mL/min/kg"}]}, {"compound": "O=C(CCCc1cc(-c2cc(Cl)cc(Cl)c2)nn1-c1ccc2ccccc2c1)NCCCc1ccc2c(n1)NCCC2", "values": [{"measurement": "IC50", "setting": "[2]", "result": 9330, "unit": "nM"}]}, {"compound": "CCN(CC)CCCC(C)NC(=O)CCCc1cc(-c2cccc(OC)c2)nn1-c1ccc2ccccc2c1", "note": "(centres undefined)", "values": [{"measurement": "IC50", "setting": "[2]", "result": 2390, "unit": "nM"}]}, {"compound": "CCN(CC)CCCC(CC(C)C)NC(=O)CCOc1cc(-c2cc(Cl)cc(Cl)c2)nn1-c1ccc2ccccc2c1", "note": "(centres undefined)", "values": [{"measurement": "IC50", "setting": "[2]", "result": 74, "unit": "nM"}]}, {"compound": "CCN(CC)CCCC(C)NC(=O)CCCc1cc(-c2ccc(Cl)cc2)nn1-c1ccc2ccccc2c1", "note": "(centres undefined)", "values": [{"measurement": "IC50", "setting": "[2]", "result": 442, "unit": "nM"}, {"measurement": "Activity", "setting": "[8]", "result": "inactive"}]}, {"compound": "COC(=O)[C@H](CCCNC(=N)N)NCCCCc1cc(-c2cc(Cl)cc(Cl)c2)nn1-c1ccc2ccccc2c1", "values": [{"measurement": "IC50", "setting": "[10]", "result": "Not Active"}]}]}
